Results from different studies.
Protocols differ between the studies behind these lines.
Target: Serine/threonine-protein kinase RIO3 (RIOK3, Homo sapiens, UniProt O14730)
Residues used in one study (O14730 1-519): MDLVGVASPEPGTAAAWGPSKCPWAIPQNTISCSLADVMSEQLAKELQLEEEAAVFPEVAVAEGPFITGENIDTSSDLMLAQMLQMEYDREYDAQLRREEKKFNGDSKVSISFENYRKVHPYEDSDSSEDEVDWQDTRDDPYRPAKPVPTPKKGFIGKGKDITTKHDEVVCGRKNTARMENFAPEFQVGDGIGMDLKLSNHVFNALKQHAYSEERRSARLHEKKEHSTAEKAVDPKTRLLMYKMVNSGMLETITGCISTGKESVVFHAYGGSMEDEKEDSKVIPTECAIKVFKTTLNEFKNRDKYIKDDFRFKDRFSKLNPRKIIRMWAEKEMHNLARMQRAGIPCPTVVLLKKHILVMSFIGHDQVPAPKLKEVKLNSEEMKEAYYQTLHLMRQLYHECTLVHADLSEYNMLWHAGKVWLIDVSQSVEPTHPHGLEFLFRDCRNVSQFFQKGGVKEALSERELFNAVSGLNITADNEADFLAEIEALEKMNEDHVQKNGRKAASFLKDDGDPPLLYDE

CC(=O)N1CCC(c2ccc(C(=O)NC(=N)N)cc2C(F)(F)F)CC1 — remaining binding (cell-free assay, competition with immobilised ligand; 1 µM): 100%
O=C(c1ccc(Nc2ncc(Cl)c(-c3cc4ccccc4s3)n2)cc1)N1CCC(N2CCCC2)CC1 — remaining binding (binding, competition with immobilised ligand; 1 µM): 0%
CN(C)c1ncc(F)c(-c2cnn3ncccc23)n1 — remaining binding (binding; 1 µM): 100%
CO[C@@H](C)c1c(Nc2ccc([C@@H](N(C)C(=O)C3CCS(=O)(=O)CC3)C(F)(F)F)cc2)cnc2cc(Cl)nn12 — remaining binding (cell-free assay, competition with immobilised ligand; 1 µM): 90%
O=C(NCC1CCOCC1)c1n[nH]cc1NC(=O)c1c(F)cccc1F — remaining binding (binding, competition with immobilised ligand; 1 µM): 84%
C[C@@H](c1ccc(-n2cnc3c(N)ncnc32)cc1)N1CCc2nn(C)c(Cc3ccccc3)c2C1=O — remaining binding (binding, competition with immobilised ligand; 0.1 µM): 76%
COc1ncc2cc3ccccc3nc2c1C#N — remaining binding (cell-free assay, competition with immobilised ligand; 5 µM): 97%
F[C@@H]1CCN(c2nccc(-c3cnn4ncccc34)n2)C1 — remaining binding (binding; 1 µM): 85%
CCS(=O)(=O)c1cc2cc(C[C@](O)(CC(C)(C)c3ccc(F)cc3C(N)=O)C(F)(F)F)[nH]c2cn1 — remaining binding (cell-free assay, competition with immobilised ligand; 1 µM): 91%
O=C(c1ccc(Nc2ncc(Cl)c(-c3ccc(Cl)s3)n2)cc1)N1CCC(N2CCCC2)CC1 — remaining binding (binding, competition with immobilised ligand; 1 µM): 0%
COc1cc(-c2cn(C3CCc4ccccc4N(CC(F)(F)F)C3=O)nn2)ccc1-n1ccc(C)n1 (stereo not shown) — remaining binding (cell-free assay, competition with immobilised ligand; 1 µM): 100%
COc1cnc(Nc2cccc(S(N)(=O)=O)c2)nc1N1CCN(c2ccccc2)CC1 — remaining binding (binding, competition with immobilised ligand; 1 µM): 91%
O=C1NC(c2ccccn2)Sc2ccccc21 (stereo not shown) — remaining binding (cell-free assay, competition with immobilised ligand; 1 µM): 91%
C=CC(=O)N1CCC(C(=O)NCC(=O)N2CCN(c3nc(-c4cnc(N)nc4C(F)F)nc(N4CCOCC4)n3)CC2)CC1 — remaining binding (binding, competition with immobilised ligand; 1 µM): 100%
C[C@@H]1CCN(c2nccc(-c3cnn4ncccc34)n2)C1 — remaining binding (binding; 1 µM): 100%
CCCOc1ccc([C@H]2[C@H](C(=O)O)[C@@H](c3ccc4c(c3)OCO4)CN2CC(=O)Nc2c(CC)cccc2CC)cc1 — remaining binding (cell-free assay, competition with immobilised ligand; 1 µM): 100%
Cc1cnn2ncc(-c3ccnc(N(C)C)n3)c2c1 — remaining binding (binding; 1 µM): 100%
CCN1CCN(Cc2ccc(C(=O)Nc3ccc(C)c(Oc4ccc5c(c4)CC(=O)N5)c3)cc2C(F)(F)F)CC1 — remaining binding (binding, competition with immobilised ligand; 1 µM): 100%
N[C@H]1CCN(c2nccc(-c3cnn4ncccc34)n2)C1 — remaining binding (binding; 1 µM): 81%
O=C(c1ccc(Nc2nccc(-c3cc4ccccc4s3)n2)cc1)N1CCC(N2CCCC2)CC1 — remaining binding (binding, competition with immobilised ligand; 1 µM): 0.9%
CC1CCCN1c1nccc(-c2cnn3ncccc23)n1 (stereo not shown) — remaining binding (binding; 1 µM): 100%
O=C(N1CCS(=O)(=O)CC1)N1C[C@H](c2ccc(OC(F)(F)F)cc2)C[C@H](c2nc(C3CC3)no2)C1 — remaining binding (cell-free assay, competition with immobilised ligand; 1 µM): 85%
